Assay [1] concerns A498. Put plainly: Cytotoxicity against human A498 cells after 48 hrs by MTT assay. In kind it is functional, cell-based. The following applies: A498, 48 h.
Assay [2] relates to HL-60. Nature of the assay: Cytotoxicity against human HL60 cells after 48 hrs by MTT assay. The assay is classed as functional, cell-based. To be noted: HL-60, 48 h. In a few lines:
(§1)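 Cells were treated with a range of concentrations for 48 h. Viability was read by MTT: formazan was dissolved in DMSO and absorbance read at 570 nm. Untreated or 0.1% DMSO cells served as control. Data are mean from three independent experiments. HL-60, H460 and COLO 205 were kept in RPMI-1640 with 10% FBS and penicillin/streptomycin.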
(In general: Formazan colour is commonly taken as a measure of viable cells.)

Assay [3] has as its system Detroit 551. Put plainly: Cytotoxicity against human Detroit 551 cells after 48 hrs by MTT assay. In kind it is cell-based. The following applies: Detroit 551, 48 h.
Assay [4] can be described thus: Cytotoxicity against human Hep3B cells after 48 hrs by MTT assay. The assay is classed as functional, cell-based, Hep 3B2.
A short description of assay [5]: Cytotoxicity against human H460 cells after 48 hrs by MTT assay. In kind it is functional, cell-based. To be noted: NCI-H460, 48 h. The essentials:
as §1

For assay [6], the system named is COLO 205. Put plainly: Cytotoxicity against human COLO205 cells after 48 hrs by MTT assay. The assay is classed as functional, cell-based. The following applies: COLO 205, 48 h. In a few lines:
as §1

Consider 35 compounds from ChEMBL document CHEMBL2412970, “Synthesis and anticancer activity of 2,4-disubstituted furo[3,2-b]indole derivatives” (Eur J Med Chem, 2013).

Broadly, the IC50 is the point on the concentration scale where inhibition reaches its midpoint. Higher therefore signals weaker potency.

A value given as a limit tells only on which side of the number the result lay.

As for `CCn1c2ccccc2c2oc(C(=O)OC)cc21`, the IC50 in assay [1], in assay [2], in assay [3], in assay [4], in assay [5] and in assay [6] was over 50 µM throughout.
As to `COc1ccc(Cn2c3ccccc3c3oc(CO)cc32)cc1`, the IC50 in assay [1] was 0.36 µM; in assay [2], 54.5 µM; in assay [3] it was over 50 µM; in assay [4], 45.9 µM; in assay [5] it was 42.9 µM; in assay [6], 29.8 µM.
For the compound `COC(=O)c1cccc(Cn2c3ccccc3c3oc(C(=O)OC)cc32)c1`, the IC50 in assay [1] is over 50 µM; in assay [2], 16.5 µM; in assay [3], over 50 µM; in assay [4] it was 50 µM; in assay [5], over 50 µM; in assay [6], over 50 µM.
As to `OCc1cc2c(o1)c1ccccc1n2Cc1ccc2c(c1)OCO2`, the IC50 is 0.27 µM in assay [1]; over 50 µM in assay [2]; over 50 µM in assay [3]; over 50 µM in assay [4]; over 50 µM in assay [5]; over 50 µM in assay [6].
On to `COC(=O)c1cc2c(o1)c1ccccc1n2Cc1ccccc1OC`, for which the IC50 in assay [1] is over 50 µM; in assay [2], 25.1 µM; in assay [3], over 50 µM; in assay [4], 50 µM; in assay [5] it was over 50 µM; in assay [6], 32.9 µM.
As for `OCc1cc2c(o1)c1ccccc1n2Cc1ccc(CO)s1`, the IC50 in assay [1] was 0.69 µM; in assay [2] it was over 50 µM; in assay [3], over 50 µM; in assay [4], over 50 µM; in assay [5], over 50 µM; in assay [6] it was over 50 µM.
With `OCc1cc2c(o1)c1ccccc1n2Cc1ccc(F)cc1`, the IC50 was 0.69 µM in assay [1]; over 50 µM in assay [2]; over 50 µM in assay [3]; 44.2 µM in assay [4]; 36.7 µM in assay [5]; 35.9 µM in assay [6].
`OCc1cc2c(o1)c1ccccc1n2Cc1ccccc1Cl`: the concentration for half-maximal inhibition (IC50) was 5.5 µM in assay [1]; 16.8 µM in assay [2]; over 50 µM in assay [3]; 43.1 µM in assay [4]; 30.5 µM in assay [5]; 26.7 µM in assay [6].
Turning to `COc1cccc(Cn2c3ccccc3c3oc(CO)cc32)c1`, the IC50 is 0.33 µM in assay [1]; 35.4 µM in assay [2]; over 50 µM in assay [3]; 31.9 µM in assay [4]; 52 µM in assay [5]; 31.9 µM in assay [6].
Turning to `OCc1cc2c(o1)c1ccccc1n2Cc1ccc(Cl)cc1`, the IC50 in assay [1] turned out to be 0.79 µM; in assay [2], 38.9 µM; in assay [3], 44.4 µM; in assay [4], 36.2 µM; in assay [5], 31.3 µM; in assay [6], 8.1 µM.
As to `COC(=O)c1cc2c(o1)c1ccccc1n2Cc1ccc(F)cc1`, the IC50 in assay [1], in assay [2], in assay [3], in assay [4], in assay [5] and in assay [6] was over 50 µM each time.
Turning to `COC(=O)c1cc2c(o1)c1ccccc1n2Cc1ccc(C(=O)OC)s1`, the IC50 in assay [1], in assay [2], in assay [3], in assay [4], in assay [5] and in assay [6] was over 50 µM each time.
For the compound `OCc1cccc(Cn2c3ccccc3c3oc(CO)cc32)c1`, the IC50 in assay [1] was 0.37 µM; in assay [2] it was over 50 µM; in assay [3], over 50 µM; in assay [4], 50 µM; in assay [5], over 50 µM; in assay [6] it was over 50 µM.
As to `COC(=O)c1cc2c(o1)c1ccccc1n2Cc1ccccc1`, the IC50 in assay [1], in assay [2], in assay [3], in assay [4], in assay [5] and in assay [6] was over 50 µM each time.
For `Cn1c2ccccc2c2oc(C(=O)O)cc21`, the IC50 in assay [1], in assay [2], in assay [3], in assay [4], in assay [5] and in assay [6] was over 50 µM throughout.
As for `COc1ccccc1Cn1c2ccccc2c2oc(CO)cc21`, the IC50 in assay [1] was 4.3 µM; in assay [2], 13.3 µM; in assay [3] it was 60.5 µM; in assay [4], 24.6 µM; in assay [5] it was 30.8 µM; in assay [6], 28.3 µM.
Regarding `OCc1cc2c(o1)c1ccccc1n2Cc1cccc(Cl)c1`, the half-maximal inhibitory concentration (IC50) in assay [1] was 1.1 µM; in assay [2], 14.7 µM; in assay [3] it was over 50 µM; in assay [4], 29.8 µM; in assay [5] it was 50 µM; in assay [6], 26.4 µM.
As to `COC(=O)c1cc2c(o1)c1ccccc1n2Cc1ccccc1Cl`, the IC50 was over 50 µM in assay [1]; over 50 µM in assay [2]; over 50 µM in assay [3]; over 50 µM in assay [4]; over 50 µM in assay [5]; over 25 µM in assay [6].
In the case of `COC(=O)c1cc2c(o1)c1ccccc1n2Cc1ccc(OC)cc1`, the IC50 was over 50 µM in assay [1]; over 50 µM in assay [2]; over 50 µM in assay [3]; 58.6 µM in assay [4]; over 50 µM in assay [5]; over 50 µM in assay [6].
Turning to `CCn1c2ccccc2c2oc(CO)cc21`, the IC50 in assay [1] was 3.7 µM; in assay [2], over 50 µM; in assay [3], over 50 µM; in assay [4], over 50 µM; in assay [5] it was 50 µM; in assay [6], over 50 µM.
Regarding `COC(=O)c1cc2c(o1)c1ccccc1n2Cc1ccc(C(=O)OC)[se]1`, the IC50 is over 50 µM in assay [1]; over 25 µM in assay [2]; over 25 µM in assay [3]; over 25 µM in assay [4]; over 25 µM in assay [5]; over 50 µM in assay [6].
In the case of `COC(=O)c1cc2c(o1)c1ccccc1n2Cc1ccc(Cl)cc1`, the IC50 in assay [1], in assay [2], in assay [3], in assay [4], in assay [5] and in assay [6] was over 50 µM in each case.
`COC(=O)c1cc2c(o1)c1ccccc1n2Cc1ccc2c(c1)OCO2`: the IC50 in assay [1], in assay [2], in assay [3], in assay [4], in assay [5] and in assay [6] was over 50 µM in each case.
Turning to `OCc1cc2[nH]c3ccccc3c2o1`, the half-inhibitory concentration (IC50) in assay [1] was 21.8 µM; in assay [2], over 50 µM; in assay [3] it was over 50 µM; in assay [4] it was over 50 µM; in assay [5] it was over 50 µM; in assay [6], over 50 µM.
For `OCc1ccc(Cn2c3ccccc3c3oc(CO)cc32)cc1`, the IC50 in assay [1] was 0.47 µM; in assay [2] it was over 50 µM; in assay [3] it was over 50 µM; in assay [4], over 50 µM; in assay [5] it was over 50 µM; in assay [6], over 50 µM.
For the compound `COC(=O)c1cc2[nH]c3ccccc3c2o1`, the IC50 in assay [1], in assay [2], in assay [3], in assay [4], in assay [5] and in assay [6] was over 50 µM throughout.
Regarding `CCn1c2ccccc2c2oc(C(=O)O)cc21`, the IC50 in assay [1], in assay [2], in assay [3], in assay [4], in assay [5] and in assay [6] was over 50 µM each time.
With `COC(=O)c1cc2c(o1)c1ccccc1n2C`, the IC50 in assay [1] was over 50 µM; in assay [2], over 50 µM; in assay [3], over 50 µM; in assay [4], over 50 µM; in assay [5], 50 µM; in assay [6] it was over 50 µM.
Consider `COC(=O)c1cc2c(o1)c1ccccc1n2Cc1ccccc1F`, for which the IC50 in assay [1], in assay [2], in assay [3], in assay [4], in assay [5] and in assay [6] was over 50 µM throughout.
Regarding `O=C(O)c1cc2c(o1)c1ccccc1n2Cc1ccccc1`, the IC50 in assay [1], in assay [2], in assay [3], in assay [4], in assay [5] and in assay [6] was over 50 µM in each case.
For `COC(=O)c1cc2c(o1)c1ccccc1n2Cc1cccc(OC)c1`, the IC50 in assay [1], in assay [2], in assay [3], in assay [4], in assay [5] and in assay [6] was over 50 µM throughout.
In the case of `COC(=O)c1ccc(Cn2c3ccccc3c3oc(C(=O)OC)cc32)o1`, the IC50 in assay [1] was over 50 µM; in assay [2], 50 µM; in assay [3], over 50 µM; in assay [4] it was over 50 µM; in assay [5], over 50 µM; in assay [6] it was over 50 µM.
As to `COC(=O)c1cc2c(o1)c1ccccc1n2Cc1cccc(Cl)c1`, the IC50 in assay [1], in assay [2], in assay [3], in assay [4], in assay [5] and in assay [6] was over 50 µM each time.
Turning to `OCc1cc2c(o1)c1ccccc1n2Cc1cccc(F)c1`, the IC50 in assay [1] was 0.59 µM; in assay [2] it was 25 µM; in assay [3] it was over 50 µM; in assay [4], 44 µM; in assay [5], 50 µM; in assay [6], over 50 µM.
For `OCc1ccc(-c2nn(Cc3ccccc3)c3ccccc23)o1`, in assay [1], the concentration for half-maximal inhibition (IC50) stood at 0.37 µM.
